Assay results published in ChEMBL document CHEMBL1148105, “Bioactive metabolites from a marine-derived strain of the fungus Emericella variecolor” (2002).
Active and inactive are the calls of the source. The calls are words filed in the database; no cut-off is given here.

Assays:
HT-29 = experiment: Growth inhibition of human HT-29 cells; assay type: functional
KM12 = experiment: Growth inhibition of human KM12 cells; assay type: functional
Outline: (§1)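 Tested in the NCI 60-cell-line screen using the standard NCI protocol, with concentrations up to 10^-4 M. Growth inhibition is reported as GI50 (M), taken from the NCI mean graphs.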

UACC-257 = experiment: Growth inhibition of human UACC257 cells; assay type: functional
Outline: (§2)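 Run in the NCI 60-cell-line screen under the standard NCI protocol. Cells were tested at concentrations up to 10^-4 M. Potency was expressed as GI50 (M), taken from the NCI mean-graph data.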

Malme-3M = experiment: Growth inhibition of human MALME-3M cells; assay type: functional; outline: as §1
COLO 205 = experiment: Growth inhibition of human COLO205 cells; assay type: functional; outline: as §1
NCI/ADR-RES = experiment: Growth inhibition of human NCI/ADR-RES cells; assay type: functional; outline: as §1
HOP-62 = experiment: Growth inhibition of human HOP62 cells; assay type: functional; outline: as §1
ACHN = experiment: Growth inhibition of human ACHN cells; assay type: functional; outline: as §1
Bacillus subtilis = experiment: Antimicrobial activity against Bacillus subtilis at 100 ug/ml; assay type: functional, organism-based
OVCAR-4 = experiment: Growth inhibition of human OVCAR4 cells; assay type: functional; outline: as §1
HCT-15 = experiment: Growth inhibition of human HCT15 cells; assay type: functional; outline: as §1
BT-549 = experiment: Growth inhibition of human BT549 cells; assay type: functional; outline: as §1
DU-145 = experiment: Growth inhibition of human DU145 cells; assay type: functional; outline: as §1
HL-60(TB) = experiment: Growth inhibition of human HL-60(TB) cells; assay type: functional
Outline: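 Run in the NCI 60-cell line panel using the standard NCI protocol. The value is reported as GI50 in molar units, with 10^-4 M the top concentration examined.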

HOP-92 = experiment: Growth inhibition of human HOP92 cells; assay type: functional; outline: as §1
U-251 = experiment: Growth inhibition of human U251 cells; assay type: functional; outline: as §2
CAKI-1 = experiment: Growth inhibition of human Caki1 cells; assay type: functional; outline: as §1
EKVX = experiment: Growth inhibition of human EKVX cells; assay type: functional; outline: as §1
OVCAR-8 = experiment: Growth inhibition of human OVCAR8 cells; assay type: functional; outline: as §1
K562 = experiment: Growth inhibition of human K562 cells; assay type: functional; outline: as §1
[1] = Growth inhibition of human RPMI8266 cells; assay type: functional; outline: as §2
IGROV-1 = experiment: Growth inhibition of human IGROV1 cells; assay type: functional; outline: as §1
SR = experiment: Growth inhibition of human SR cells; assay type: functional; outline: as §2
PC-3 = experiment: Growth inhibition of human PC3 cells; assay type: functional; outline: as §2
Salmonella typhimurium = experiment: Antimicrobial activity against Salmonella Typhimurium at 100 ug/ml; assay type: functional, organism-based; conditions: Salmonella enterica subsp. enterica serovar Typhimurium
Proteus sp. = experiment: Antimicrobial activity against Proteus sp. at 100 ug/ml; assay type: functional, organism-based
Enterococcus faecalis = experiment: Antimicrobial activity against Enterococcus faecalis at 100 ug/ml; assay type: functional, organism-based
SF-268 = experiment: Growth inhibition of human SF268 cells; assay type: functional; outline: as §2
CCRF-CEM = experiment: Growth inhibition of human CCRF-CEM cells; assay type: functional; outline: as §1
Candida albicans = experiment: Antimicrobial activity against Candida albicans at 100 ug/ml; assay type: functional, organism-based
786-0 = experiment: Growth inhibition of human 786-0 cells; assay type: functional; outline: as §1
RXF 393 = experiment: Growth inhibition of human RXF393 cells; assay type: functional; outline: as §2
SNB-75 = experiment: Growth inhibition of human SNB75 cells; assay type: functional; outline: as §2
OVCAR-5 = experiment: Growth inhibition of human OVCAR5 cells; assay type: functional; outline: as §1
[2] = read-out: pLC50 (the source's name) (converted)

With `COc1cccc(/C=C/[C@H]2O[C@@H](C)[C@H](O)[C@@H]2O)c1CO` [VARITRIOL] the GI50 (HT-29) was > 100 µM, the CC50 (HT-29; [2]) was > 100 µM and the TGI (HT-29; read-out: pTGI) was > 100 µM. For the same compound, the GI50 (KM12) was > 100 µM, the CC50 (KM12; [2]) was > 100 µM and the TGI (KM12; read-out: pTGI) was > 100 µM. For the same compound, the GI50 (UACC-257) was > 100 µM, the CC50 (UACC-257; [2]) was > 100 µM and the TGI (UACC-257; read-out: pTGI) was > 100 µM. For the same compound, the GI50 (Malme-3M) was > 100 µM, the CC50 (Malme-3M; [2]) was > 100 µM and the TGI (Malme-3M; read-out: pTGI) was > 100 µM. For the same compound, the GI50 (COLO 205) was 95.5 µM, the CC50 (COLO 205; [2]) was > 100 µM and the TGI (COLO 205; read-out: pTGI) was > 100 µM. For the same compound, the GI50 (NCI/ADR-RES) was > 100 µM, the CC50 (NCI/ADR-RES; [2]) was > 100 µM and the TGI (NCI/ADR-RES; read-out: pTGI) was > 100 µM. For the same compound, the GI50 (HOP-62) was > 100 µM, the CC50 (HOP-62; [2]) was > 100 µM and the TGI (HOP-62; read-out: pTGI) was > 100 µM. The GI50 (ACHN) was > 100 µM, the CC50 (ACHN; [2]) was > 100 µM and the TGI (ACHN; read-out: pTGI) was > 100 µM. The Activity (Bacillus subtilis) was “inactive”, the GI50 (OVCAR-4) was > 100 µM and the CC50 (OVCAR-4; [2]) was > 100 µM. For the same compound, the TGI (OVCAR-4; read-out: pTGI) was > 100 µM, the GI50 (HCT-15) was > 100 µM and the CC50 (HCT-15; [2]) was > 100 µM. For the same compound, the TGI (HCT-15; read-out: pTGI) was > 100 µM, the GI50 (BT-549) was > 100 µM and the CC50 (BT-549; [2]) was > 100 µM. The TGI (BT-549; read-out: pTGI) was > 100 µM, the GI50 (DU-145) was 1.1 µM and the CC50 (DU-145; [2]) was > 100 µM. For the same compound, the TGI (DU-145; read-out: pTGI (converted)) was 2.4 µM, the GI50 (HL-60(TB)) was 25.1 µM and the CC50 (HL-60(TB); [2]) was > 100 µM. The TGI (HL-60(TB); read-out: pTGI) was > 100 µM, the GI50 (HOP-92) was > 100 µM and the CC50 (HOP-92; [2]) was > 100 µM. The TGI (HOP-92; read-out: pTGI) was > 100 µM, the GI50 (U-251) was > 100 µM and the CC50 (U-251; [2]) was > 100 µM. For the same compound, the TGI (U-251; read-out: pTGI) was > 100 µM, the GI50 (CAKI-1) was > 100 µM and the CC50 (CAKI-1; [2]) was > 100 µM. For the same compound, the TGI (CAKI-1; read-out: pTGI) was > 100 µM, the GI50 (EKVX) was > 100 µM and the CC50 (EKVX; [2]) was > 100 µM. For the same compound, the TGI (EKVX; read-out: pTGI) was > 100 µM, the GI50 (OVCAR-8) was > 100 µM and the CC50 (OVCAR-8; [2]) was > 100 µM. The TGI (OVCAR-8; read-out: pTGI) was > 100 µM, the GI50 (K562) was > 100 µM and the CC50 (K562; [2]) was > 100 µM. For the same compound, the TGI (K562; read-out: pTGI) was > 100 µM, the GI50 [1] was > 100 µM and the CC50 [1, 2] was > 100 µM. The TGI ([1]; read-out: pTGI) was > 100 µM, the GI50 (IGROV-1) was > 100 µM and the CC50 (IGROV-1; [2]) was > 100 µM. The TGI (IGROV-1; read-out: pTGI) was > 100 µM, the GI50 (SR) was > 100 µM and the CC50 (SR; [2]) was > 100 µM. For the same compound, the TGI (SR; read-out: pTGI) was > 100 µM, the GI50 (PC-3) was > 100 µM and the CC50 (PC-3; [2]) was > 100 µM. For the same compound, the TGI (PC-3; read-out: pTGI) was > 100 µM, the Activity (Salmonella typhimurium) was “inactive” and the Activity (Proteus sp.) was “inactive”. For the same compound, the Activity (Enterococcus faecalis) was “inactive”, the GI50 (SF-268) was > 100 µM and the CC50 (SF-268; [2]) was > 100 µM. For the same compound, the TGI (SF-268; read-out: pTGI) was > 100 µM, the GI50 (CCRF-CEM) was 25.7 µM and the CC50 (CCRF-CEM; [2]) was > 100 µM. The TGI (CCRF-CEM; read-out: pTGI (converted)) was 70.8 µM, the Activity (Candida albicans) was “inactive” and the GI50 (786-0) was > 100 µM. The CC50 (786-0; [2]) was > 100 µM, the TGI (786-0; read-out: pTGI) was > 100 µM and the GI50 (RXF 393) was 0.162 µM. The CC50 (RXF 393; [2]) was > 100 µM, the TGI (RXF 393; read-out: pTGI (converted)) was 0.933 µM and the GI50 (SNB-75) was 0.245 µM. The CC50 (SNB-75; [2]) was > 100 µM, the TGI (SNB-75; read-out: pTGI (converted)) was 1.02 µM and the GI50 (OVCAR-5) was 67.6 µM. For the same compound, the CC50 (OVCAR-5; [2]) was > 100 µM and the TGI (OVCAR-5; read-out: pTGI) was > 100 µM.
